Among the data in ChEMBL document CHEMBL1128592, “Phenethylthiazolethiourea (PETT) compounds, a new class of HIV-1 reverse transcriptase inhibitors. 1. Synthesis and basic structure-activity relationship studies of PETT analogs” (J Med Chem, 1995) are ED50, IC50 and CD50 values, retold here.

For test [1], the target named is Human immunodeficiency virus type 1 reverse transcriptase (Human immunodeficiency virus 1) (UniProt Q72547). Nature of the test: Concentration which reduced the cytopathic effect of HIV-1 in MT-4 infected cells. Type of test: functional, cell-based. Put shortly: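 MT4 cells at 2 × 10⁵ cells/mL in RPMI 1640 with 10% FCS, penicillin and streptomycin (2 × 10⁴ cells/well). Compounds added from DMSO stocks diluted in medium (final DMSO ≤1%), then HIV-1 IIIB at 10 TCID₅₀/well. After 6 days in CO₂, surviving cells read by XTT. ED₅₀ is the concentration reducing virus cytopathic effect, mean of at least two experiments.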

The target in test [2] is Human immunodeficiency virus type 1 reverse transcriptase (Human immunodeficiency virus 1, UniProt Q72547). The experiment in a line: Inhibition of HIV-1 reverse transcriptase using rCdG as template and dGTP as substrate.
Test [3] in a line: Concentration which reduced the viability of the uninfected MT-4 cells to 50% compared to untreated control cells. As to conditions: MT4.

The compound `CCOc1cccc(F)c1CCNC(=S)Nc1ccc(Br)cn1` registered an ED50 in test [1] of 20 nM. For the same compound, the IC50 in test [2] stood at 6 nM. Also, the CD50 in test [3] amounted to 50 µM.

In the case of `CCCCc1csc(NC(=S)NCCc2ccccc2)n1`, the ED50 in test [1] turned out to be 1300 nM. In addition, half-maximal inhibition in test [2] (IC50) was put at 2500 nM. Moreover, the CD50 in test [3] was 313 µM.
